Results of several laboratories.
Protocols differ between the studies behind these lines.
USP51: Ubiquitin carboxyl-terminal hydrolase 51 (USP51, Homo sapiens, UniProt Q70EK9)
CASP3: Caspase-3 (CASP3, Homo sapiens, UniProt P42574)
GHSR: Growth hormone secretagogue receptor type 1 (GHSR, Homo sapiens, UniProt Q92847)

O=c1cccc2n1C[C@@H]1CNC[C@H]2C1 — inhibition (USP51; enzyme activity; inhibitor; 5 µM): 0%
CN(C)C(=O)COC(=O)Cc1ccc(OC(=O)c2ccc(NC(=N)N)cc2)cc1 — inhibition (CASP3; enzyme activity; inhibitor; 10 µM): 0%
COc1cccc2c1cc([N+](=O)[O-])c1c(C(=O)O)cc3c(c12)OCO3 — inhibition (USP51; enzyme activity; inhibitor; 5 µM): 36%
C[C@H](C(=O)N[C@H]1COc2ccccc2[C@@H]1S(C)(=O)=O)c1ccc(F)cc1 — inhibition (GHSR; cell-free assay; 10 µM): -1%
C#Cc1n[nH]c2c(-c3cn(C(C)c4ccccn4)c(=O)[nH]c3=O)cc(F)cc12 (stereo not drawn) — inhibition (Serine/threonine-protein kinase Chk1 (CHEK1, Homo sapiens, UniProt O14757); enzyme activity; inhibitor; 1 µM): 7%
CC(=O)N[C@@H](CC(=O)O)C(=O)N[C@@H](CC(N)=O)C(=O)N[C@@H](CC(C)C)C(=O)N[C@H](C=O)CC(=O)O — inhibition (CASP3; enzyme activity; inhibitor; 0.1 µM): 80%
Cc1ncc(C)n2nc(/C=C/c3nc(N4CCCC4)cc(N4CCOCC4)n3)nc12 — inhibition (Prostaglandin F2-alpha receptor (PTGFR, Homo sapiens, UniProt P43088); ligand displacement; 10 µM): -9%
COCc1c(-c2cc3cc(C)cc(OC)c3s2)c2c(N)ncnn2c1CN1CCNC(=O)C1 — inhibition (GHSR; ligand displacement; radioligand; 10 µM): 11%
C[C@@H]1CC[C@H]2[C@@H](C)C(=O)O[C@@H]3O[C@@]4(C)CC[C@@H]1[C@]32OO4 — inhibition (USP51; enzyme activity; inhibitor; 5 µM): 17%
c1ccc(C(NCCNC(c2ccccc2)c2ccccc2)c2ccccc2)cc1 — inhibition (GHSR; cell-free assay; 10 µM): 86%
Cn1cc(-c2cccc(N3CCc4c(sc5c4CC(C)(C)C5)C3=O)c2CO)cc(Nc2ccncn2)c1=O — inhibition (Calcium/calmodulin-dependent protein kinase type IV (CAMK4, Homo sapiens, UniProt Q16566); enzyme activity; inhibitor; 1 µM): -5%
COC1=CC(=O)O[C@@H](/C=C/c2ccccc2)C1 — inhibition (USP51; enzyme activity; inhibitor; 5 µM): 40%
O=C(Nc1cccnn1)N1CCN([C@@H]2CCOc3cc(C(F)(F)F)ccc32)CC1 — inhibition (Angiotensin-converting enzyme (ACE, Homo sapiens, UniProt P12821); enzyme activity; inhibitor; 20 µM): -7%
C#Cc1n[nH]c2c(-c3cn([C@@H](C)c4ccccc4)c(=O)[nH]c3=O)cc(F)cc12 — inhibition (AP2-associated protein kinase 1 (AAK1, Homo sapiens, UniProt Q2M2I8); enzyme activity; inhibitor; 0.1 µM): -0.1%
COC(=O)C[C@](O)(CCC(C)(C)O)C(=O)O[C@@H]1C(OC)=C[C@]23CCCN2CCc2cc4c(cc2[C@H]13)OCO4 — inhibition (USP51; enzyme activity; inhibitor; 5 µM): 0%
